Results of several laboratories.
Lines come from different studies, so protocols differ.
Target: Carbonic anhydrase 2 (CA2, Homo sapiens, UniProt P00918)
Effect on: enzyme activity
Action: inhibitor

With N#C[Se]CCCCOc1ccc2c(-c3ccccc3)cc(=O)oc2c1 the Ki was greater than 100000 nM (stopped-flow).
For O=C(Nc1ccc2c(c1)C=CCP(=O)(O)O2)c1ccco1, the Ki was greater than 10000 nM (stopped-flow).
Cc1ccc([C@@H]2[C@@H](C(=O)c3cccs3)[C@H](c3ccco3)[C@H]3/C(=N\NC(N)=S)c4ccccc4[C@H]32)cc1 (racemic) has an IC50 of 844 nM (absorbance).
For CC(C)c1cc2c(c(O)c1O)[C@@]1(C(=O)O)CCCC(C)(C)[C@@H]1CC2, the Ki was 4.2 nM.
For O=C(Nc1ccc2c(c1)C=CCP(=O)(O)O2)c1ccc(Br)cc1, the Ki was greater than 10000 nM (stopped-flow).
N#C[Se]Cc1cc(=O)oc2cc(O)ccc12 gave a Ki of greater than 100000 nM (stopped-flow).
With Cc1ccc([C@H]2[C@H](C(=O)c3cccs3)[C@@H](c3cccs3)[C@@H]3c4ccccc4/C(=N/NC(N)=S)[C@@H]32)cc1 (racemic) the IC50 was 562 nM (absorbance).
CC(C)c1cc2c(c(O)c1O)[C@@]13CCCC(C)(C)[C@@H]1[C@@H](O)[C@@H]2OC3=O has an IC50 of 5.78 nM.
NC(=S)N/N=C1/c2ccccc2[C@@H]2[C@H]1[C@@H](c1ccc(C(F)(F)F)cc1)[C@H](C(=O)c1ccc(C(F)(F)F)cc1)[C@H]2c1ccc(C(F)(F)F)cc1 (racemic) has an IC50 of 551 nM (absorbance).
For CC(C)c1cc2c(c(O)c1O)[C@@]13CCCC(C)(C)[C@@H]1C[C@@H]2OC3=O, the IC50 was 5.47 nM.
For COc1ccc(C(=O)[C@@H]2[C@@H](c3ccc(OC)cc3)[C@@H]3c4ccccc4/C(=N/NC(N)=S)[C@@H]3[C@H]2c2ccc(OC)cc2)cc1 (racemic), the IC50 was 992 nM (absorbance).
For O=C(Nc1ccc2c(c1)C=CCP(=O)(O)O2)c1ccc(Cl)cc1, the Ki was greater than 10000 nM (stopped-flow).
With CC(C)c1cc2c(c(O)c1O)[C@@]13CCCC(C)(C)[C@@H]1[C@H](OC3=O)[C@H]2O the Ki was 4.99 nM.
The Ki of O=C(Nc1ccc2c(c1)C=CCP(=O)(O)O2)c1ccc2ccccc2c1 is reported as greater than 10000 nM (stopped-flow).
NC(=S)N/N=C1/c2ccccc2[C@@H]2[C@H]1[C@@H](c1ccsc1)[C@H](C(=O)c1ccsc1)[C@H]2c1ccsc1 (racemic) has an IC50 of 523 nM (absorbance).
